Laboratory results as given in ChEMBL document CHEMBL1141378, “Structures of steroidal alkaloid oligoglycosides, robeneosides A and B, and antidiabetogenic constituents from the Brazilian medicinal plant Solanum lycocarpum” (2007).

How the values were obtained:
Rattus norvegicus [1] = experiment: Inhibition of increase in serum glucose level in sucrose-loaded Wistar rat at 100 mg/kg, po after 0.5 hrs; type: functional
Procedure, shortened: (§1)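 Male Wistar rats (about 130-150 g) fasted 20-24 h, water allowed. Test sample suspended in 5% acacia solution, given orally at 10 mL/kg; controls get vehicle. Thirty minutes later, 20% (w/v) sucrose at 5 mL/kg po (water for the normal group). Serum taken 0.5, 1 and 2 h after loading; glucose measured by glucose-oxidase method. Means ± SEM; one-way ANOVA with Dunnett's test.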

Rattus norvegicus [2] = experiment: Inhibition of increase in serum glucose level in sucrose-loaded Wistar rat at 100 mg/kg, po after 1 hr; type: functional; procedure, shortened: as §1
Rattus norvegicus [3] = experiment: Inhibition of increase in serum glucose level in sucrose-loaded Wistar rat at 25 mg/kg, po after 2 hrs; type: functional; procedure, shortened: as §1
Rattus norvegicus [4] = experiment: Inhibition of increase in serum glucose level in sucrose-loaded Wistar rat at 25 mg/kg, po after 1 hr; type: functional; procedure, shortened: as §1
Mus musculus [5] = experiment: Suppression of gastric emptying in CMC-Na-loaded mouse at 50 mg/kg, po after 30 mins; type: functional, Stomach
Procedure, shortened: (§2)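 Male ddY mice (about 30-32 g) fasted 20-24 h, dosed orally in 5% acacia (10 mL/kg) 30 min before an intragastric meal of 1.5% CMC-Na with 0.05% phenol red (0.5 mL/mouse). Killed 30 min later; stomach homogenized in 0.1 M NaOH, TCA-deproteinized, alkalinized, read at 560 nm. Emptying % calculated against mice killed immediately after the meal. Means ± SEM, Dunnett's test.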

Mus musculus [6] = experiment: Suppression of gastric emptying in CMC-Na-loaded mouse at 25 mg/kg, po after 30 mins; type: functional, Stomach; procedure, shortened: as §2
Rattus norvegicus [7] = experiment: Inhibition of increase in serum glucose level in sucrose-loaded Wistar rat at 100 mg/kg, po after 2 hrs; type: functional; procedure, shortened: as §1
Rattus norvegicus [8] = experiment: Inhibition of increase in serum glucose level in sucrose-loaded Wistar rat at 50 mg/kg, po after 2 hrs; type: functional; procedure, shortened: as §1
Rattus norvegicus [9] = experiment: Inhibition of increase in serum glucose level in sucrose-loaded Wistar rat at 50 mg/kg, po after 0.5 hrs; type: functional; procedure, shortened: as §1
Rattus norvegicus [10] = experiment: Inhibition of increase in serum glucose level in sucrose-loaded Wistar rat at 50 mg/kg, po after 1 hr; type: functional; procedure, shortened: as §1
Rattus norvegicus [11] = experiment: Inhibition of increase in serum glucose level in sucrose-loaded Wistar rat at 25 mg/kg, po after 0.5 hrs; type: functional; procedure, shortened: as §1
Rattus norvegicus [12] = experiment: Inhibition of increase in serum glucose level in sucrose-loaded Wistar rat at 12.5 mg/kg, po after 0.5 hrs; type: functional; procedure, shortened: as §1
Rattus norvegicus [13] = experiment: Inhibition of increase in serum glucose level in sucrose-loaded Wistar rat at 12.5 mg/kg, po after 1hr; type: functional; procedure, shortened: as §1
Rattus norvegicus [14] = experiment: Inhibition of increase in serum glucose level in sucrose-loaded Wistar rat at 12.5 mg/kg, po after 2 hrs; type: functional; procedure, shortened: as §1
Rattus norvegicus [15] = experiment: Inhibition of increase in serum glucose level in sucrose-loaded Wistar rat at 125 mg/kg, po after 1 hr; type: functional; procedure, shortened: as §1
Rattus norvegicus [16] = experiment: Inhibition of increase in serum glucose level in sucrose-loaded Wistar rat at 500 mg/kg, po after 1 hr; type: functional; procedure, shortened: as §1
Rattus norvegicus [17] = experiment: Inhibition of increase in serum glucose level in sucrose-loaded Wistar rat at 500 mg/kg, po after 0.5 hrs; type: functional; procedure, shortened: as §1
Rattus norvegicus [18] = experiment: Inhibition of increase in serum glucose level in sucrose-loaded Wistar rat at 500 mg/kg, po after 2 hrs; type: functional; procedure, shortened: as §1
Rattus norvegicus [19] = experiment: Inhibition of increase in serum glucose level in sucrose-loaded Wistar rat at 125 mg/kg, po after 2 hrs; type: functional; procedure, shortened: as §1
Rattus norvegicus [20] = experiment: Inhibition of increase in serum glucose level in sucrose-loaded Wistar rat at 125 mg/kg, po after 0.5 hrs; type: functional; procedure, shortened: as §1

Q: How did the Activity (Rattus norvegicus [1]) turn out when `C[C@@H]1CC[C@@]2(NC1)O[C@H]1C[C@H]3[C@@H]4CC=C5C[C@@H](O[C@@H]6O[C@H](CO)[C@@H](O[C@@H]7O[C@@H](C)[C@H](O)[C@@H](O)[C@H]7O)[C@H](O)[C@H]6O[C@@H]6O[C@@H](C)[C@H](O)[C@@H](O)[C@H]6O)CC[C@]5(C)[C@H]4CC[C@]3(C)[C@H]1[C@@H]2C` [SOLAMARGINE] was run?
A: 118.5 mg/dL

Q: What about the Activity (Rattus norvegicus [2]) of the same compound?
A: 116.6 mg/dL

Q: And the Activity (Rattus norvegicus [3])?
A: 133.7 mg/dL

Q: And the Activity (Rattus norvegicus [4])?
A: 139.9 mg/dL

Q: And the Activity (Mus musculus [5])?
A: 58.4%

Q: And the Activity (Mus musculus [6])?
A: 73.7%

Q: What about the Activity (Rattus norvegicus [7]) of the same compound?
A: 122.3 mg/dL

Q: What about the Activity (Rattus norvegicus [8]) of the same compound?
A: 118.7 mg/dL

Q: What about the Activity (Rattus norvegicus [9]) of the same compound?
A: 124.3 mg/dL

Q: What about the Activity (Rattus norvegicus [10]) of the same compound?
A: 117.1 mg/dL

Q: And the Activity (Rattus norvegicus [11])?
A: 141.7 mg/dL

Q: With `C[C@@H]1CC[C@@]2(NC1)O[C@H]1C[C@H]3[C@@H]4CC=C5C[C@@H](O[C@@H]6O[C@H](CO)[C@H](O)[C@H](O[C@@H]7O[C@H](CO)[C@@H](O)[C@H](O)[C@H]7O)[C@H]6O[C@@H]6O[C@@H](C)[C@H](O)[C@@H](O)[C@H]6O)CC[C@]5(C)[C@H]4CC[C@]3(C)[C@H]1[C@@H]2C` [SOLASONINE] as the compound, how does the Activity (Rattus norvegicus [1]) read?
A: 124.7 mg/dL

Q: What about the Activity (Rattus norvegicus [2]) of the same compound?
A: 122.4 mg/dL

Q: What about the Activity (Rattus norvegicus [3]) of the same compound?
A: 129.5 mg/dL

Q: And the Activity (Rattus norvegicus [4])?
A: 157.6 mg/dL

Q: And the Activity (Mus musculus [5])?
A: 74.8%

Q: And the Activity (Mus musculus [6])?
A: 75.4%

Q: What about the Activity (Rattus norvegicus [7]) of the same compound?
A: 121.9 mg/dL

Q: And the Activity (Rattus norvegicus [8])?
A: 135.4 mg/dL

Q: And the Activity (Rattus norvegicus [9])?
A: 132.7 mg/dL

Q: And the Activity (Rattus norvegicus [10])?
A: 136.7 mg/dL

Q: What about the Activity (Rattus norvegicus [11]) of the same compound?
A: 158.8 mg/dL

Q: What does the source list for `CCCCNC(=O)NS(=O)(=O)c1ccc(C)cc1` [TOLBUTAMIDE]?
A: Activity (Rattus norvegicus [12]): 152.6 mg/dL; Activity (Rattus norvegicus [13]): 130.5 mg/dL; Activity (Rattus norvegicus [3]): 99.5 mg/dL; Activity (Rattus norvegicus [4]): 106.3 mg/dL; Activity (Rattus norvegicus [14]): 114.9 mg/dL; Activity (Rattus norvegicus [11]): 138.1 mg/dL

Q: `CN(C)C(=N)NC(=N)N` [METFORMIN] was tested. Which Activity (Rattus norvegicus [15]) did it give?
A: 136 mg/dL

Q: And the Activity (Rattus norvegicus [16])?
A: 105.6 mg/dL

Q: And the Activity (Rattus norvegicus [17])?
A: 113.1 mg/dL

Q: What about the Activity (Rattus norvegicus [18]) of the same compound?
A: 119.8 mg/dL

Q: And the Activity (Rattus norvegicus [19])?
A: 115.5 mg/dL

Q: And the Activity (Rattus norvegicus [20])?
A: 134.8 mg/dL
